In PMC9073132 (Journal of Pharmaceutical Analysis, 2021):

Format: in vivo, Wistar rats
Details: intragastric crude VB extract 200 mg/kg; concentrations lower than LLOQ
Outline: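 Male Wistar rats (200 ± 20 g) were acclimated 7 days with food and water ad libitum. Crude extract, predissolved in 0.5% DMSO and dispersed in 5 mg/mL sodium carboxymethylcellulose, was given intragastrically at 200 mg/kg. Heparinized blood was taken on ice at 0–24 h (12 points) and spun; plasma was held at −20 °C. Plasma (100 μL) plus IS was extracted with ethyl acetate, then 14 bufadienolides quantified by UHPLC-MS/MS against LLOQ.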

Row | Structure (SMILES) | Detection in rat plasma samples over the sampling period (LC-MS/MS quantitation)
1 | CC(=O)O[C@H]1C[C@]2(O)[C@@H]3CC[C@@H]4C[C@@H](O)CC[C@]4(C)[C@H]3CC[C@]2(C)[C@H]1c1ccc(=O)oc1 [CS15, bufotalin] | not detected
2 | C[C@]12CC[C@H]3[C@@H](CC[C@@H]4C[C@@H](O)CC[C@@]43C=O)[C@]13O[C@@H]3CC2c1ccc(=O)oc1 (stereo partly drawn) [CS16, resibufagin] | not detected
3 | CC(=O)O[C@H]1[C@H]2O[C@]23[C@@H]2CC[C@@H]4C[C@@H](O)CC[C@]4(C=O)[C@H]2CC[C@]3(C)[C@H]1c1ccc(=O)oc1 [CS17, 19-oxocinobufagin] | not detected
4 | CC(=O)O[C@H]1[C@H]2O[C@]23[C@@H]2CC[C@]4(O)C[C@@H](O)CC[C@]4(C)[C@H]2CC[C@]3(C)[C@H]1c1ccc(=O)oc1 [CS19, cinobufotalin] | not detected

Same assay, conditions: male, Wistar, rat, plasma, po, 200 mg/kg

Row | Structure (SMILES) | AUC(0-t) [ng·h/mL] | Cmax [ng/mL] | MRT last [h] | Tmax [h] | half-life [h]
5 | C[C@]12CC[C@H](O)C[C@@]1(O)CC[C@@H]1[C@@H]2CC[C@]2(C)[C@@H](c3ccc(=O)oc3)CC[C@]12O [CS14, telocinobufagin] | 7.22 ± 0.428 | 4.84 ± 1.09 | 0.932 ± 0.129 | 0.521 ± 0.315 | 1.88 ± 1.19
6 | C[C@]12CC[C@H](O)C[C@H]1CC[C@@H]1[C@@H]2CC[C@]2(C)[C@@H](c3ccc(=O)oc3)CC[C@]12O [CS21, bufalin] | 17 ± 1.76 | 7.08 ± 1.85 | 1.48 ± 0.115 | 0.396 ± 0.292 | 1.77 ± 0.821
7 | C[C@]12CC[C@H](O)C[C@H]1CC[C@@H]1[C@@H]2CC[C@]2(C)[C@@H](c3ccc(=O)oc3)C[C@H]3O[C@]132 [CS22, resibufogenin] | 4.53 ± 0.701 | 3.79 ± 3.78 | 0.836 ± 0.141 | 0.333 ± 0.204 | 1.2 ± 0.477
8 | CC(=O)O[C@H]1[C@H]2O[C@]23[C@@H]2CC[C@@H]4C[C@@H](O)CC[C@]4(C)[C@H]2CC[C@]3(C)[C@H]1c1ccc(=O)oc1 [CS23, cinobufagin] | 5.2 ± 2.83 | 7.29 ± 10.4 | 0.913 ± 0.23 | 0.833 ± 0.825 | 1.32 ± 0.526
9 | C[C@]12CC[C@H](O)C[C@H]1CC[C@@H]1[C@@H]2CC[C@]2(C)[C@@H](c3ccc(=O)oc3)[C@@H](O)[C@H]3O[C@]132 [CS30, desacetylcinobufagin] | 104 ± 6.06 | 24.1 ± 2.27 | 4.67 ± 1.01 | 0.875 ± 0.25 | 10.8 ± 5.24
10 | C[C@]12CC[C@H](O)C[C@H]1CC[C@@H]1[C@@H]2[C@H](O)C[C@]2(C)[C@@H](c3ccc(=O)oc3)CC[C@]12O [CS36, gamabufotalin] | 223 ± 11.3 | 84.4 ± 4 | 2.5 ± 0.603 | 0.812 ± 0.125 | 2.82 ± 1.27

Same assay, conditions: rat plasma, intragastric crude VB extract 200 mg/kg, n=4

Row | Structure (SMILES) | AUC(0-t) [ng·h/mL] | Cmax [ng/mL] | MRT(0-t) [h] | Tmax [h] | t1/2 [h]
11 | C[C@]12CC[C@H](O)C[C@H]1CC[C@@H]1[C@@H]2C(=O)[C@H](O)[C@]2(C)[C@@H](c3ccc(=O)oc3)CC[C@]12O [CS01, pseudobufarenogin] | 276.956 ± 60.642 | 67.225 ± 14.218 | 4.614 ± 0.481 | 0.75 ± 0 | 3.944 ± 1.276
12 | C[C@]12CC[C@H](O)C[C@H]1CC[C@@H]1[C@@H]2[C@H](O)C(=O)[C@]2(C)[C@@H](c3ccc(=O)oc3)CC[C@]12O [CS03, arenobufagin] | 1487.316 ± 407.361 | 466.5 ± 116.920 | 3.338 ± 1.011 | 0.938 ± 0.125 | 4.537 ± 2.442
13 | C[C@]12CC[C@H]3[C@@H](CC[C@]4(O)C[C@@H](O)CC[C@]34C=O)[C@@]1(O)CC[C@@H]2c1ccc(=O)oc1 [CS04, hellebrigenin] | 104.246 ± 20.661 | 13.35 ± 2.243 | 6.478 ± 1.035 | 1.438 ± 0.657 | 4.884 ± 2.116
14 | CC(=O)O[C@H]1[C@H]2O[C@]23[C@@H]2CC[C@]4(O)C[C@@H](O)CC[C@]4(C=O)[C@H]2CC[C@]3(C)[C@H]1c1ccc(=O)oc1 [CS11, 19-oxocinobufotalin] | 3.669 ± 0.511 | 2.752 ± 0.814 | 0.942 ± 0.05 | 0.562 ± 0.239 | 2.614 ± 2.802
